PP5 primary – PP5 (human) phosphatase inhibition; purified PP5c, OMFP substrate fluorescence; inhibition, % at 6.7 µM; P53041; actives 0.18% (n = 320,000);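 active means inhibition above the campaign's mean inhibition across all tested compounds plus 3 SD, cut at about 9.5% in these data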;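 further: 0% = DMSO only and 100% = 100 µM cantharidin control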
GSTO1 inh – blocks human GSTO1 in RBBP9 counter-screen. AID 1974. inhibition, % at 5.96 µM. P78417. actives 1.1% (n = 300,000). recombinant GSTO1, activity-based probe fluorescence polarization;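 active means inhibition above the campaign mean inhibition plus 3 SD, cut at about 35% in these data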;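 further: 0% = GSTO1-1 with DMSO and 100% = wells lacking GSTO1-1 enzyme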
Target sequence (P78417 whole entry, looked up): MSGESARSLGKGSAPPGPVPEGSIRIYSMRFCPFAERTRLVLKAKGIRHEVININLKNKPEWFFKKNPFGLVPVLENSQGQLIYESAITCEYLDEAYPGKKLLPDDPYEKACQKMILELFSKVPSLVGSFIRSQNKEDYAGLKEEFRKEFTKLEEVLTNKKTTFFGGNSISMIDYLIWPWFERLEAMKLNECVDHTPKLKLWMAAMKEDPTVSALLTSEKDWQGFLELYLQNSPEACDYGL
Apaf-1 inh – inhibitors of human Apaf-1 apoptosome; reconstituted apoptosome caspase-3 activity, DEVD-Rh110 fluorescence; inhibition, % at 20 µM; actives 0.71% (n = 330,000); AID 489030; active means inhibition of at least 40% at 20 µM;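 further: plate controls were DMSO wells for no effect and DEVD-CHO caspase inhibitor wells for full effect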
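detection = Rh110 fluorescence intensity | test system = biochemical Apaf-1 apoptosome reconstitution | also added = cytochrome c and DEVD-Rh110 substrate | schedule = 30 min plus 50 min, RT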
PP1 counter – blocks human PP1-alpha phosphatase, a PP5 counter-screen. purified PP1alpha, OMFP fluorescence. AID 2235. P62136. inhibition, % at 6.7 µM. actives 0.9% (n = 320,000);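 active means inhibition above the mean inhibition of all tested compounds plus 3 SD, computed separately for each screening campaign, cut at about 15% in these data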
Target sequence (P62136 whole entry, looked up): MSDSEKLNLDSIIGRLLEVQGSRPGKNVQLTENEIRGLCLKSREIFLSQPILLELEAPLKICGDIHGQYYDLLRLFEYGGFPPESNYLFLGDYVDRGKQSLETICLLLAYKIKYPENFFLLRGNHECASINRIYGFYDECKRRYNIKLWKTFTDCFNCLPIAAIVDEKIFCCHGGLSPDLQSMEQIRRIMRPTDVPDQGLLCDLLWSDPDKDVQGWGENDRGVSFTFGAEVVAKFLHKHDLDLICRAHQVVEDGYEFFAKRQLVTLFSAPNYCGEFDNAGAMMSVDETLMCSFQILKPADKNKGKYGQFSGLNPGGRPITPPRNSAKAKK
TDP2 inh – TDP2 (human) inhibition, absorbance primary screen; O95551; recombinant TDP2, T5PNP hydrolysis, p-nitrophenol absorbance 415 nm; inhibition, % at 12.8 µM; actives 0.34% (n = 370,000); AID 720702;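 active means inhibition above the mean of all tested compounds plus 3 SD, set per campaign, cut at about 25% in these data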;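 further: 0% = DMSO with enzyme and 100% = buffer with substrate but no TDP2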
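test system = human TDP2 enzyme | input = TDP2 enzyme at 120 nM final | medium = 50 mM Tris-HCl pH 7.5 with Mg2+, KCl, DTT, BSA | also added = T5PNP substrate, 5 mM | times = 2 h at 37 °C | technique = epi absorbance | benchmarks = high control without enzyme, low control DMSO plus TDP2 | replication = each compound tested once, singlicate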
GSTO1 confirm – GSTO1 (human) inhibition, confirmation; shares compounds with GSTO1 inh; recombinant GSTO1, probe fluorescence polarization; inhibition, % at 5.96 µM; actives 54% (n = 2,400); AID 2176;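 active means inhibition above the primary screen's cutoff, its mean inhibition plus 3 SD, cut at about 35% in these data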;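 further: loss of polarization as inhibitors block binding of rhodamine sulfonate ester activity probe; 0% = GSTO1 with DMSO and 100% = wells lacking GSTO1 enzyme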
GSTO1 recomb ABPP – inhibitors of recombinant human GSTO1. shares compounds with GSTO1 inh. gel ABPP SE-Rh probe fluorescence. inhibition, % at 1 µM. actives 30% (n = 130). AID 463110;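 active means inhibition of the enzyme GSTO1 above about 75%, limit read from the data; inactive means inhibition below that limit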
* hit, by the source's call; · = no result given. In the library only some 2.1% were active in any assay of this set; here they are far more common.

SMILES	PP5 primary	GSTO1 inh	Apaf-1 inh	PP1 counter	TDP2 inh	GSTO1 confirm	others
Cn1c(=O)c2[nH]c(-c3ccccc3O)nc2n(C)c1=O	2.6	38.0*	7.3	2.6	·	13.3
COc1ccc2[nH]c3c(NCCN4CCCCC4)ncnc3c2c1	4.6	-6.4	7.2	-7.3	·	·
CC(=O)NCCc1cnc[nH]1	1.2	47.3*	0.2	-5.8	10.2	3.3
COc1cc2c(cc1OC)C(c1ccccc1)N(C(=O)CCl)CC2 (centres undefined)	2.2	88.1*	-1.4	-3.0	-1.0	95.7*	GSTO1 recomb ABPP=75.0*
Cc1cccc(NC2=C/C(=N/S(=O)(=O)c3cccs3)c3ccccc3C2=O)c1	3.3	83.6*	·	-1.0	19.7	81.4*
CCC(SC1=NCCS1)C(=O)Nc1nnc(-c2ccccc2OC)s1 (centres undefined)	-0.7	59.5*	17.0	-0.5	1.8	60.6*
C[C@H](NC(=O)c1nc[nH]c1C(=O)NC1CCNCC1)C(=O)OCc1ccccc1	·	·	-6.1	·	·	·
O=C(Nc1nn[nH]n1)c1cccc([N+](=O)[O-])c1	-1.2	1.7	-14.6	0.6	-0.8	·
CC(=O)C1=C(O)C(=O)N(c2ccc(O)cc2)C1c1ccc(Cl)cc1 (centres undefined)	1.1	-4.6	-0.1	5.4	-6.7	·
CCCCNC(=O)C(=O)N/N=C/c1cccc(Br)c1	2.1	7.3	-5.5	-0.3	-2.9	·
COc1ccc(/C=C(/CC(=O)Nc2ccccc2)c2nc3ccccc3s2)cc1	1.3	-3.7	6.3	6.8	-5.2	·
CCOc1ccc(Nc2ccc([N+](=O)[O-])c3nonc23)cc1	0.5	16.9	7.9	3.2	4.4	·
Cc1cnc(CNC(=O)CC2C(=O)NCCN2Cc2ccccc2F)cn1 (centres undefined)	2.9	2.4	-14.0	-2.9	1.2	·
Cc1cc2nn(-c3cccc4ccccc34)nc2cc1N	0.9	14.8	27.8	1.4	-2.0	·
O=C(CN1CCOCC1)N/N=C/c1c(O)ccc2ccccc12	3.1	37.7*	-2.5	-3.8	-0.5	3.9
Cc1ccccc1NC(=O)CSc1nnc(-c2ccco2)c(-c2ccco2)n1	0.6	54.5*	32.3	10.1	·	17.8
Cc1ccc2occ(/C=N/O)c(=O)c2c1	2.5	33.8	-1.2	-1.5	-0.7	·
COc1ccc(N(C)C(=O)c2sc(Cl)nc2C)cc1	-1.4	6.5	-2.1	-0.2	-1.0	·
Cc1cc(NC(=O)CSc2c[nH]c3ccccc23)no1	-7.0	10.4	2.9	-3.2	-20.5	·
O=C(CSc1nc2ccccc2nc1N1CCOCC1)N1CCN(S(=O)(=O)c2cccc([N+](=O)[O-])c2)CC1	·	·	·	·	-3.3	·
CCOc1cc(N2CCOCC2)c(OCC)cc1NC(=O)COC(=O)[C@@H]1CCCN1S(=O)(=O)c1ccccc1F	-3.2	79.5*	5.3	2.7	0.8	80.0*
CSc1ccc(C=NNc2ccc(S(=O)(=O)Nc3ccccc3C(=O)O)cc2[N+](=O)[O-])cc1	·	·	-90.0	·	0.3	·
O=C(Cc1csc(NC(=O)Nc2ccc(Cl)cc2)n1)NCc1ccccn1	-0.8	-1.0	3.4	5.2	11.7	·
Cc1cc([N+](=O)[O-])cc2c1NC(=O)C2(O)N1CCOCC1 (centres undefined)	2.4	38.0*	7.4	-0.5	13.5	14.9
CC12CCC(C(=O)N(CC3CO3)C1=O)C2(C)C (centres undefined)	-1.4	60.8*	0.2	-1.3	14.4	77.2*	GSTO1 recomb ABPP=7.0
SMILES	PP5 primary	GSTO1 inh	Apaf-1 inh	PP1 counter	TDP2 inh	GSTO1 confirm	others
Clc1cccc(Cl)c1C1Nc2cccc3cccc(c23)N1	4.3	47.2*	25.2	1.9	0.0	9.3
COC(=O)c1ccccc1NC(=O)c1ccccc1SC	0.3	65.8*	10.6	1.3	-3.1	6.3
CCOc1ccc(OCC)c(NC(=O)C2C3C=CC(O3)C2C(=O)O)c1 (centres undefined)	·	·	·	·	-3.8	·
CCOc1cc(/C=C(\C#N)C(=O)Nc2cccc(C(=O)O)c2)ccc1OCc1ccccc1Cl	2.9	-10.5	18.2	1.0	3.5	·
O=C(Cn1nc(-c2ccccc2)ccc1=O)Nc1ccc(NC(=O)c2ccccn2)cc1	1.3	-9.5	4.6	-2.4	-5.5	·
COc1cccc2c1C(=O)c1c(O)c3c(c(O)c1C2=O)C[C@](O)(C(C)=O)C[C@H]3O[C@@H]1C[C@@H](N)[C@@H](O)[C@@H](C)O1	1.7	48.2*	20.5	-3.4	-3.9	40.0*
CC1=NN(c2ccccc2)C(=O)/C1=C\c1cn(-c2ccccc2)nc1C	2.3	6.1	23.0	1.8	-4.2	·
CCn1c(C)nc2cc(C(=O)N/N=C/c3cccc(O)c3O)ccc21	1.6	44.6*	-5.1	7.1	-1.3	5.1
Oc1ccc(/C=N/Nc2ccc(Cl)nn2)cc1O	1.7	59.7*	1.3	-4.1	3.9	13.7
Cc1cc(O)c(Oc2cc(C)cc(O)c2O)c(O)c1	2.6	56.2*	-6.9	2.1	3.3	18.2
COc1ccc2c(c1)CCN(C(=O)CCl)C2C1C(=O)CCCC1=O (centres undefined)	0.9	40.2*	-7.6	-0.7	-0.5	80.9*	GSTO1 recomb ABPP=35.0
O=C(NCCCO)C(=O)NCC1OCCCN1S(=O)(=O)c1cccs1 (centres undefined)	0.0	7.8	-2.9	-2.0	-0.5	·
CCCCCCN1CCS(=O)(=O)N(Cc2ccc(F)cc2)C(C(=O)OC)C1 (centres undefined)	·	·	·	·	-14.6	·
COc1ccc(C(=O)c2c(C(F)(F)F)oc3c2C(=O)c2ccccc2C3=O)cc1OC	4.8	76.7*	84.6*	4.0	11.1	64.7*
O=S1(=O)c2ccc(N3CCSCC3)cc2Oc2ccccc2CN1Cc1cn(Cc2cccc(F)c2)nn1	·	·	·	·	3.5	·
Cc1ccc2nc(N3CCN(CCO)CC3)nc(-c3ccccc3)c2c1	1.7	42.9*	9.7	-2.1	2.0	24.7
Cc1nn(-c2ccccc2)c2c1C1(C(=O)N(C(C)C)c3ccccc31)C(C#N)=C(N)O2 (centres undefined)	4.9	40.1*	23.2	-0.9	-3.8	10.9
O=C(O)c1ccc2c(c1)[C@@H]1C=CC[C@@H]1[C@H](c1ccccn1)N2	-0.2	50.5*	26.6	7.6	25.8*	9.4
CCOC(=O)c1cccc(C(=O)Nc2nc3ccc(OC)cc3s2)n1	0.2	53.4*	17.4	0.8	-11.8	5.3
CCN(CC)CCNc1ncnc2c1sc1nc(N3CCOCC3)c3c(c12)CCCC3	0.8	2.0	-2.4	-0.2	4.7	·
CC(=O)Oc1ccc2occ(/C=N/c3cc(=O)[nH]c(=S)[nH]3)c(=O)c2c1	1.1	73.4*	-12.4	3.5	6.2	12.4
Oc1ccc(CCNc2c3ccccc3nc3ccccc23)cc1O	0.5	47.8*	-3.9	0.7	-0.9	4.7
CCN(c1ccccc1)S(=O)(=O)c1ccc(Cl)c(NC(=O)COC(=O)c2ccc(O)cc2)c1	2.8	-1.7	2.8	7.2	-2.3	·
CC(=O)c1ccc(-c2ccc(C(=O)Nc3nc(-c4ccccn4)cs3)o2)cc1	·	·	-7.5	·	-8.3	·
COc1cccc(-n2nnc3c(=O)n(CC(=O)N4CCC(Cc5ccccc5)CC4)cnc32)c1	0.2	38.7*	0.5	-0.8	-15.7	29.4
CCN(c1ccccc1)S(=O)(=O)c1ccc(Cl)c(NC(=O)COC(=O)c2cc(O)c3ccccc3c2O)c1	2.5	51.2*	47.6*	14.0	·	27.5
